Columns and labels:
[1] = molecular target: T1, Transient receptor potential cation channel subfamily M member 5 (Homo sapiens, UniProt Q9NZQ8); assay: Agonist activity at human TRPM5 expressed in CHO-K1 cells maintained at 80 mV final holding potential by syncroPatch assay; format: cell-based
T1 sequence (Q9NZQ8 whole entry): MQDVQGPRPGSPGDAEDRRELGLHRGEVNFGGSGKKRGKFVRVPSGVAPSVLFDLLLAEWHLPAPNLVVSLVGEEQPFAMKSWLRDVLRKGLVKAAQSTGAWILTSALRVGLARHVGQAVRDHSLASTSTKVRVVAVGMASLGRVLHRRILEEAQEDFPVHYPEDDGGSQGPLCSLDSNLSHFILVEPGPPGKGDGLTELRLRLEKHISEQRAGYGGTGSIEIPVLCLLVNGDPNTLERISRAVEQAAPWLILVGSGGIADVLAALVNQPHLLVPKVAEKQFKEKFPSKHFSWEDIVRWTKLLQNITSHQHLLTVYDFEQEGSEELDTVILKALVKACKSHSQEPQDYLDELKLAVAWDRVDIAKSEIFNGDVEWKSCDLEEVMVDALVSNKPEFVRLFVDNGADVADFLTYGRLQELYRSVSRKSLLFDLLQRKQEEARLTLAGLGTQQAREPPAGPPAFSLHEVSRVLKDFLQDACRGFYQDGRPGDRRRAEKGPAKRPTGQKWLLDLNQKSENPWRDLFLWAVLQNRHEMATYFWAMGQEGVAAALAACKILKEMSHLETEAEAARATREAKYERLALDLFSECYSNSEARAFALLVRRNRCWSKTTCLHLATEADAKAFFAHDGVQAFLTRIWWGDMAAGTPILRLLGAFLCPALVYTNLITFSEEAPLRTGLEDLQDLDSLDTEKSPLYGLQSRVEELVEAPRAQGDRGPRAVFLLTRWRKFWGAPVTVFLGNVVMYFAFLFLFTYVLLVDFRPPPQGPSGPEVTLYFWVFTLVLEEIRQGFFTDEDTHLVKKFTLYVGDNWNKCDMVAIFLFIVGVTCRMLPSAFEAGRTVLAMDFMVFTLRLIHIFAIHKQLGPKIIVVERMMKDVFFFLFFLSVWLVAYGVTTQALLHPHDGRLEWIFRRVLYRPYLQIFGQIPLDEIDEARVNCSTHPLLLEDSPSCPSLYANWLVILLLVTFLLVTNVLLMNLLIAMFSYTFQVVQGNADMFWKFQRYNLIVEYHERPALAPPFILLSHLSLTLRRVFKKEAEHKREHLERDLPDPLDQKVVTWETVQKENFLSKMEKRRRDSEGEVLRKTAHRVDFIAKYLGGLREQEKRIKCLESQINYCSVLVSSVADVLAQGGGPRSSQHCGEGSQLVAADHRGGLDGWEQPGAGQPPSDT
Method in brief: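 SyncroPatch 384 whole-cell recording at rt on CHO-K1 cells stably expressing human or mouse TRPM5. Intracellular solution had 2 mM Na-ATP and 5 μM free Ca2+. Cumulative doses 0.03–31.6 μM in 0.5% DMSO, 150 s each after 180 s vehicle. Current measured at the end of the +80 mV step, normalized to vehicle; pEC50 is the mean of ≥2 independent experiments.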

[2] = molecular target: Transient receptor potential cation channel subfamily M member 8 (Homo sapiens, UniProt Q7Z2W7); assay: Agonist activity at human TRPM8 expressed in HEK cells assessed as increase in menthol-induced intracellular calcium level measured after 1 hr by FLIPR assay; format: cell-based
Method in brief: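 HEK cells with stable hTRPM8, 20,000/well on poly-D-lysine plates 24 h ahead. Loaded with calcium-6 dye and 2.5 mM probenecid, 1 h at 37 °C then 1 h at rt. First-addition calcium rise scaled to (−)menthol 100 μM final (100% control); pEC50 derived from the concentration–response. Final DMSO 0.5%; assay at rt.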

[3] = Efflux ratio of apparent permeability across basolateral to apical over apical to basolateral membrane in human Caco-2 cells incubated for 30 mins by LC-MS/MS analysis; format: ADME, cell-based
[4] = Protein binding in rat plasma assessed as unbound fraction measured after 5 hrs by equilibrium dialysis based HPLC/UPLC-MS/MS analysis; format: ADME, cell-free
[5] = Protein binding in human plasma assessed as unbound fraction measured after 5 hrs by equilibrium dialysis based HPLC/UPLC-MS/MS analysis; format: ADME, cell-free
[6] = Volume of distribution at steady state in CD-1 mouse at 1 mg/kg, iv measured up to 24 hrs; format: ADME, organism-based; details: in vivo, read-out: Vdss
[7] = Oral bioavailability in CD-1 mouse at 10 mg/kg measured up to 24 hrs; format: ADME, organism-based; details: in vivo
[8] = Clast in CD-1 mouse at 10 mg/kg, po measured up to 24 hrs; format: ADME, organism-based; details: in vivo, read-out: Clast
[9] = Protein binding in mouse plasma assessed as unbound fraction measured after 5 hrs by equilibrium dialysis based HPLC/UPLC-MS/MS analysis; format: ADME, cell-free
[10] = Drug concentration in C57BL6 mouse plasma at 3 mg/kg, po administered as single dose measured after 6 to 48 hrs by LC-MS/MS analysis; format: ADME, organism-based; details: in vivo, time 6-48 hrs
Method in brief: (§1)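 Single oral dose of 1, 3 or 100 mg/kg in mouse. Plasma (ng/mL) and colon and ileum (ng/g) exposure sampled at 6, 24 and 48 h, and at 72 h for the top dose; mean values reported.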

Mus musculus [11] = assay: Gastroprokinetic activity in CD-1 mouse assessed as stimulation of gastrointestinal motility by measuring fecal number at 100 mg/kg, po measured after 6 hrs (reference value: 20.1 +/-1.4); format: functional
Mus musculus [12] = assay: Gastroprokinetic activity in CD-1 mouse assessed as stimulation of gastrointestinal motility by measuring total fecal weight at 10 mg/kg, po measured after 2 hrs (reference value: 0.13 +/-0.02 g); format: functional
[13] = Drug concentration in C57BL6 mouse colon at 1 mg/kg, po administered as single dose measured after 6 hrs by LC-MS/MS analysis; format: ADME, organism-based; details: read-out: Ct; method in brief: as §1
Mus musculus [14] = assay: Gastroprokinetic activity in CD-1 mouse assessed as stimulation of gastrointestinal motility by measuring fecal number at 100 mg/kg, po measured after 3 hrs (reference value: 9.1 +/-1.1); format: functional
[15] = Drug concentration in C57BL6 mouse colon at 100 mg/kg, po administered as single dose measured after 72 hrs by LC-MS/MS analysis; format: ADME, organism-based; method in brief: as §1
Mus musculus [16] = assay: Gastroprokinetic activity in CD-1 mouse assessed as stimulation of gastrointestinal motility by measuring total fecal weight at 1 mg/kg, po measured after 3 hrs (reference value: 0.21 +/-0.03 g); format: functional
[17] = Drug concentration in C57BL6 mouse ileum at 1 mg/kg, po administered as single dose measured after 6 to 48 hrs by LC-MS/MS analysis; format: ADME, organism-based; details: in vivo, time 6-48 hrs; method in brief: as §1
Mus musculus [18] = assay: Gastroprokinetic activity in CD-1 mouse assessed as stimulation of gastrointestinal motility by measuring fecal number at 100 mg/kg, po measured after 1 hrs (reference value: 3 +/-0.8); format: functional
Mus musculus [19] = assay: Gastroprokinetic activity in CD-1 mouse assessed as stimulation of gastrointestinal motility by measuring total fecal weight at 10 mg/kg, po measured after 1 hrs (reference value: 0.08 +/-0.02 g); format: functional

Transient receptor potential cation channel subfamily M member 8, sequence (Q7Z2W7 whole entry): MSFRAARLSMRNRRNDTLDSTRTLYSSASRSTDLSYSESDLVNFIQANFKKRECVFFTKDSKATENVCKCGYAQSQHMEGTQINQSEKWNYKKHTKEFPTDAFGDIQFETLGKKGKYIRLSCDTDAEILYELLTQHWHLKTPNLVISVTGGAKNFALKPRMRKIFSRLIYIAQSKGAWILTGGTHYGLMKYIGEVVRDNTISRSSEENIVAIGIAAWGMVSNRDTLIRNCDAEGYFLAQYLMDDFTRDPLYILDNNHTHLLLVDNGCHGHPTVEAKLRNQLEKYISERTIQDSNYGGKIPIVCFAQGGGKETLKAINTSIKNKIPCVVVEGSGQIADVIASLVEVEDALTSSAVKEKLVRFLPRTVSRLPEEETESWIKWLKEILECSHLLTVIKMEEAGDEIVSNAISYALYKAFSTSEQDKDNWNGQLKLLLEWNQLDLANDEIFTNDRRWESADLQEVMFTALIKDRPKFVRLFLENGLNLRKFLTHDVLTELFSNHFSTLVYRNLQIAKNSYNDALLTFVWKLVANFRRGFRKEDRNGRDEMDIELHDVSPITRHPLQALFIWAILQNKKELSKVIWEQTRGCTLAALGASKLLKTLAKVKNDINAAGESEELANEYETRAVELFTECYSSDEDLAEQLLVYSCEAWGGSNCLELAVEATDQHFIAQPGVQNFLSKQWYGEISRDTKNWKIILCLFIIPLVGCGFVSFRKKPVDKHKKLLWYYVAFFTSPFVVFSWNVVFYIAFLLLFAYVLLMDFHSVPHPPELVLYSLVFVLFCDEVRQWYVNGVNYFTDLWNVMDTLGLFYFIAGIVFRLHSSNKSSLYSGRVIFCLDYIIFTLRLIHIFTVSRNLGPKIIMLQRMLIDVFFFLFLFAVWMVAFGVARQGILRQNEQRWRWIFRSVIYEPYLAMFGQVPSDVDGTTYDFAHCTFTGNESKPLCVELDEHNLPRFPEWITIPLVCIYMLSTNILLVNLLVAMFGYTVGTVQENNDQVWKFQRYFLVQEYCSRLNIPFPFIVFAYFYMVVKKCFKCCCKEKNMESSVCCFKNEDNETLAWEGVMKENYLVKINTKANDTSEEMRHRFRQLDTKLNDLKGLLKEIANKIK

Row | EC50 [1] | EC50 [2] | efflux ratio at 0.5 h [3] | fraction unbound at 5 h [4] | fraction unbound at 5 h [5] | Vd [6] | bioavailability [7] | concentration at 24 h [8] | fraction unbound at 5 h [9] | Cp [10] | concentration at 6 h [13] | concentration at 72 h [15] | Ct [17] | SMILES | Activity (Mus musculus [11]) | Activity (Mus musculus [12]) | Activity (Mus musculus [14]) | Activity (Mus musculus [16]) | Activity (Mus musculus [18]) | Activity (Mus musculus [19])
1 | 89.1 nM | > 15800 nM | 0.97 | < 0.01 | < 0.01 |  |  |  |  |  |  |  |  | Clc1cnc(CNc2ccc3sncc3c2)s1 |  |  |  |  |  | 
2 | 43.7 nM | > 15800 nM | 1.08 |  | < 0.01 | 1.12 L/kg | 1.54% | 2.76 ng/mL | < 0.01 |  |  |  |  | Clc1cnc(CNc2ccc3cnsc3c2)s1 |  |  |  |  |  | 
3 | 7.94 nM | > 15800 nM | 1.6 |  | < 0.01 |  |  |  | < 0.01 | < 20 ng/mL | 63.8 ng/g | < 20 ng/mL | < 20 ng/mL | Clc1cnc(CNc2cc3sncc3cc2Cl)s1 | 16.3 | 0.18 g | 13 | 0.23 g | 4 | 0.08 g
